Reference: ChEMBL document CHEMBL1649396, “Synthesis, biological evaluation of chrysin derivatives as potential immunosuppressive agents” (Eur J Med Chem, 2011)

Columns and labels:
[1] = Immunosuppressive activity in BALB/c mouse T cells assessed as inhibition of anti-CD3/anti-CD28-stimulated cell proliferation after 72 hrs by MTT assay; assay type: functional, cell-based
Procedure, shortened: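 Female BALB/c mouse lymph node cells, 5 × 10⁵/well, stimulated with anti-CD3/anti-CD28 alongside graded compound for 72 h. MTT (4 mg/mL in PBS) was added 4 h before harvest. Formazan was dissolved in DMSO and read at 540 nm.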

T-cell [2] = experiment: Selectivity index, ratio of CC50 for BALB/c mouse T cells to IC50 for immunosuppressive activity in BALB/c mouse T cells; assay type: functional
[3] = Cytotoxicity against BALB/c mouse T cells after 48 hrs by MTT assay; assay type: cell-based, T-cell
Procedure, shortened: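 Lymph node cells from female BALB/c mice, 6-8 weeks old and specific-pathogen-free, plated at 5 × 10⁵ cells/well with graded compound for 48 h. Medium was RPMI 1640 with 10% fetal calf serum and penicillin/streptomycin, at 37 °C under 5% CO₂. MTT (4 mg/mL in PBS) was added 4 h before the end. Formazan was dissolved in DMSO and read at OD540. CC50 is the concentration reducing viability to 50%.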

KB = experiment: Cytotoxicity against human KB cells after 48 hrs by MTT assay; assay type: functional, cell-based
Procedure, shortened: (§1)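 Cells seeded at 5 × 10⁵ per well and exposed to a range of compound concentrations for 48 h. MTT (4 mg/mL in PBS) added 4 h before end of incubation. Medium replaced by DMSO to dissolve formazan, absorbance read at 540 nm. Value reported as IC₅₀.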

[4] = Cytotoxicity against human L02 cells after 48 hrs by MTT assay; assay type: cell-based; conditions: L02, 48 h; procedure, shortened: as §1
K562 = experiment: Cytotoxicity against human K562 cells after 48 hrs by MTT assay; assay type: functional, cell-based; conditions: K562, 48 h; procedure, shortened: as §1
HepG2 = experiment: Cytotoxicity against human HepG2 cells after 48 hrs by MTT assay; assay type: functional, cell-based; conditions: HepG2, 48 h; procedure, shortened: as §1
T-cell [5] = experiment: Immunosuppressive activity in anti-CD3/anti-CD28-stimulated BALB/c mouse T cells assessed as induction of apoptosis after 48 hrs by FACS analysis; assay type: functional, cell-based
Procedure, shortened: (§2)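 Lymph node cells isolated from naive BALB/c mice, cultured with anti-CD3/anti-CD28 plus compound at 1, 2, 4 or 8 µM for 48 h. Cells were stained with Annexin V-FITC and propidium iodide and analysed by flow cytometry to give apoptotic, necrotic and viable fractions.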

T-cell [6] = experiment: Immunosuppressive activity in anti-CD3/anti-CD28-stimulated BALB/c mouse T cells assessed as viable cells at 2 uM after 48 hrs by FACS analysis; assay type: functional; conditions: read-out: Activity; procedure, shortened: as §2
T-cell [7] = experiment: Immunosuppressive activity in anti-CD3/anti-CD28-stimulated BALB/c mouse T cells assessed as non-viable necrotic cells at 4 uM after 48 hrs by FACS analysis; assay type: functional; procedure, shortened: as §2
[8] = Toxicity in po dosed BALB/c mouse; assay type: organism-based; conditions: in vivo
Procedure, shortened: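 Acute oral toxicity in female SPF BALB/c mice, 6–8 weeks old, by OECD 425 up-and-down procedure. Food withheld 3–4 h before and 1–2 h after dosing. Animals dosed one at a time at 24 h intervals, dose raised after survival and lowered after death, four more dosed after reversal. 35 animals in total. LD₅₀ estimated by maximum likelihood with AOT425StatPgm.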

T-cell [9] = experiment: Immunosuppressive activity in anti-CD3/anti-CD28-stimulated BALB/c mouse T cells assessed as late apoptotic cells at 8 uM after 48 hrs by FACS analysis; assay type: functional; procedure, shortened: as §2
T-cell [10] = experiment: Immunosuppressive activity in anti-CD3/anti-CD28-stimulated BALB/c mouse T cells assessed as early apoptotic cells at 1 uM after 48 hrs by FACS analysis; assay type: functional; procedure, shortened: as §2
T-cell [11] = experiment: Immunosuppressive activity in anti-CD3/anti-CD28-stimulated BALB/c mouse T cells assessed as late apoptotic cells at 4 uM after 48 hrs by FACS analysis; assay type: functional; procedure, shortened: as §2
T-cell [12] = experiment: Immunosuppressive activity in anti-CD3/anti-CD28-stimulated BALB/c mouse T cells assessed as viable cells at 4 uM after 48 hrs by FACS analysis; assay type: functional; conditions: read-out: Activity; procedure, shortened: as §2
T-cell [13] = experiment: Immunosuppressive activity in anti-CD3/anti-CD28-stimulated BALB/c mouse T cells assessed as non-viable necrotic cells at 1 uM after 48 hrs by FACS analysis; assay type: functional; procedure, shortened: as §2
T-cell [14] = experiment: Immunosuppressive activity in anti-CD3/anti-CD28-stimulated BALB/c mouse T cells assessed as late apoptotic cells at 1 uM after 48 hrs by FACS analysis; assay type: functional; procedure, shortened: as §2
T-cell [15] = experiment: Immunosuppressive activity in anti-CD3/anti-CD28-stimulated BALB/c mouse T cells assessed as early apoptotic cells at 2 uM after 48 hrs by FACS analysis; assay type: functional; procedure, shortened: as §2
T-cell [16] = experiment: Immunosuppressive activity in anti-CD3/anti-CD28-stimulated BALB/c mouse T cells assessed as non-viable necrotic cells at 8 uM after 48 hrs by FACS analysis; assay type: functional; procedure, shortened: as §2
T-cell [17] = experiment: Immunosuppressive activity in anti-CD3/anti-CD28-stimulated BALB/c mouse T cells assessed as late apoptotic cells at 2 uM after 48 hrs by FACS analysis; assay type: functional; procedure, shortened: as §2
T-cell [18] = experiment: Immunosuppressive activity in anti-CD3/anti-CD28-stimulated BALB/c mouse T cells assessed as early apoptotic cells at 4 uM after 48 hrs by FACS analysis; assay type: functional; procedure, shortened: as §2
T-cell [19] = experiment: Immunosuppressive activity in anti-CD3/anti-CD28-stimulated BALB/c mouse T cells assessed as non-viable necrotic cells at 2 uM after 48 hrs by FACS analysis; assay type: functional; procedure, shortened: as §2
T-cell [20] = experiment: Immunosuppressive activity in anti-CD3/anti-CD28-stimulated BALB/c mouse T cells assessed as early apoptotic cells at 8 uM after 48 hrs by FACS analysis; assay type: functional; procedure, shortened: as §2
T-cell [21] = experiment: Immunosuppressive activity in anti-CD3/anti-CD28-stimulated BALB/c mouse T cells assessed as viable cells at 1 uM after 48 hrs by FACS analysis; assay type: functional; conditions: read-out: Activity; procedure, shortened: as §2
T-cell [22] = experiment: Immunosuppressive activity in anti-CD3/anti-CD28-stimulated BALB/c mouse T cells assessed as viable cells at 8 uM after 48 hrs by FACS analysis; assay type: functional; conditions: read-out: Activity; procedure, shortened: as §2

COC(=O)c1ccc(Br)cc1OC(=O)COc1cc(O)c2c(=O)cc(-c3ccccc3)oc2c1
IC50 [1]: 17.6 µM
Ratio CC50/IC50 (T-cell [2]): 18.54
CC50 at 48 h [3]: 326 µM

Cc1cccc(OC(=O)COc2cc(O)c3c(=O)cc(-c4ccccc4)oc3c2)c1C(=O)O
IC50 [1]: 37.2 µM
Ratio CC50/IC50 (T-cell [2]): 8.02
CC50 at 48 h [3]: 298 µM

COC(=O)c1cc(C)ccc1OC(=O)COc1cc(O)c2c(=O)cc(-c3ccccc3)oc2c1
IC50 [1]: 25.7 µM
Ratio CC50/IC50 (T-cell [2]): 11.93
CC50 at 48 h [3]: 306 µM

O=c1[nH]cc(F)c(=O)[nH]1 [FLUOROURACIL]
IC50 (KB): 2.16 µM
IC50 [4]: 56 µM
IC50 (K562): 38 µM
IC50 (HepG2): 2.78 µM

COC(=O)c1ccc(Cl)cc1OC(=O)COc1cc(O)c2c(=O)cc(-c3ccccc3)oc2c1
IC50 [1]: 12.4 µM
Ratio CC50/IC50 (T-cell [2]): 21.43
CC50 at 48 h [3]: 265 µM

COC(=O)c1cc(Cl)ccc1OC(=O)COc1cc(O)c2c(=O)cc(-c3ccccc3)oc2c1
IC50 [1]: 3.74 µM
Ratio CC50/IC50 (T-cell [2]): >116.57
CC50 at 48 h [3]: > 436 µM

COC(=O)c1cc(Br)ccc1OC(=O)COc1cc(O)c2c(=O)cc(-c3ccccc3)oc2c1
Activity (T-cell [5]): Dose-dependent effect
viability at 2 µM (T-cell [6]): 64.2%
Activity (T-cell [7]): 3.69%
IC50 (KB): 0.79 µM
IC50 [1]: 0.78 µM
LD50 [8]: 738 mg/kg
Activity (T-cell [9]): 40.95%
Activity (T-cell [10]): 3.79%
Ratio CC50/IC50 (T-cell [2]): >576.92
CC50 at 48 h [3]: > 450 µM
Activity (T-cell [11]): 38.7%
IC50 [4]: 274 µM
viability at 4 µM (T-cell [12]): 54.5%
IC50 (K562): 0.47 µM
Activity (T-cell [13]): 3.56%
Activity (T-cell [14]): 15.66%
IC50 (HepG2): 0.61 µM
Activity (T-cell [15]): 2.12%
Activity (T-cell [16]): 7.41%
Activity (T-cell [17]): 30.09%
Activity (T-cell [18]): 3.14%
Activity (T-cell [19]): 3.61%
Activity (T-cell [20]): 1.56%
viability at 1 µM (T-cell [21]): 77%
viability at 8 µM (T-cell [22]): 50.1%

COC(=O)c1cc(O)ccc1OC(=O)COc1cc(O)c2c(=O)cc(-c3ccccc3)oc2c1
IC50 [1]: 29.5 µM
Ratio CC50/IC50 (T-cell [2]): 8.94
CC50 at 48 h [3]: 263 µM

O=c1cc(-c2ccccc2)oc2cc(O)cc(O)c12 [CHRYSIN]
IC50 [1]: 44.2 µM
Ratio CC50/IC50 (T-cell [2]): 9.7
CC50 at 48 h [3]: 428 µM

O=C(COc1cc(O)c2c(=O)cc(-c3ccccc3)oc2c1)Oc1cccc(O)c1C(=O)O
IC50 [1]: 38.2 µM
Ratio CC50/IC50 (T-cell [2]): 8.83
CC50 at 48 h [3]: 338 µM

O=C(COc1cc(O)c2c(=O)cc(-c3ccccc3)oc2c1)Oc1cc(Br)cc(Br)c1C(=O)O
IC50 [1]: 45.7 µM
Ratio CC50/IC50 (T-cell [2]): 8.69
CC50 at 48 h [3]: 398 µM

O=C(COc1cc(O)c2c(=O)cc(-c3ccccc3)oc2c1)Oc1cc(Cl)cc(Cl)c1C(=O)O
IC50 [1]: 43.6 µM
Ratio CC50/IC50 (T-cell [2]): 7.92
CC50 at 48 h [3]: 345 µM

COC(=O)c1ccccc1OC(=O)COc1cc(O)c2c(=O)cc(-c3ccccc3)oc2c1
IC50 [1]: 28.5 µM
Ratio CC50/IC50 (T-cell [2]): 9.28
CC50 at 48 h [3]: 265 µM

COC(=O)c1cccc(OC)c1OC(=O)COc1cc(O)c2c(=O)cc(-c3ccccc3)oc2c1
IC50 [1]: 36.8 µM
Ratio CC50/IC50 (T-cell [2]): 5.34
CC50 at 48 h [3]: 196 µM

O=C(COc1cc(O)c2c(=O)cc(-c3ccccc3)oc2c1)Oc1cccc(Br)c1C(=O)O
IC50 [1]: 41.7 µM
Ratio CC50/IC50 (T-cell [2]): 9.28
CC50 at 48 h [3]: 388 µM

O=C(COc1cc(O)c2c(=O)cc(-c3ccccc3)oc2c1)Oc1cccc(Cl)c1C(=O)O
IC50 [1]: 38.9 µM
Ratio CC50/IC50 (T-cell [2]): 9.39
CC50 at 48 h [3]: 366 µM

COC(=O)c1ccc(C)cc1OC(=O)COc1cc(O)c2c(=O)cc(-c3ccccc3)oc2c1
IC50 [1]: 31.1 µM
Ratio CC50/IC50 (T-cell [2]): 8.04
CC50 at 48 h [3]: 250 µM

O=C(COc1cc(O)c2c(=O)cc(-c3ccccc3)oc2c1)Oc1cccc(F)c1C(=O)O
IC50 [1]: 40.3 µM
Ratio CC50/IC50 (T-cell [2]): 7.91
CC50 at 48 h [3]: 319 µM

O=C(COc1cc(O)c2c(=O)cc(-c3ccccc3)oc2c1)Oc1c(Cl)cccc1C(=O)O
IC50 [1]: 38.7 µM
Ratio CC50/IC50 (T-cell [2]): 9.45
CC50 at 48 h [3]: 366 µM

Cc1cccc(C(=O)O)c1OC(=O)COc1cc(O)c2c(=O)cc(-c3ccccc3)oc2c1
IC50 [1]: 39.1 µM
Ratio CC50/IC50 (T-cell [2]): 7.65
CC50 at 48 h [3]: 299 µM

O=C(COc1cc(O)c2c(=O)cc(-c3ccccc3)oc2c1)Oc1c(Br)cccc1C(=O)O
IC50 [1]: 40.6 µM
Ratio CC50/IC50 (T-cell [2]): 9.31
CC50 at 48 h [3]: 379 µM

COC(=O)c1cc(F)ccc1OC(=O)COc1cc(O)c2c(=O)cc(-c3ccccc3)oc2c1
IC50 [1]: 6.82 µM
Ratio CC50/IC50 (T-cell [2]): 50.08
CC50 at 48 h [3]: 389 µM
